Residue numbers refer to the chain shown, from its start. Several values for one entry are separate records, joined by “and”; a condition that tells them apart may be missing. Identical values can stand only once. Like-named read-outs stand apart in the source and are kept apart here.
How the values were obtained:
glutamate transport = conditions: cited from earlier work
EAAC1R446Q = molecular target: T1, EAAC1R446Q (Rattus norvegicus, UniProt P51907, R446Q); assay: Whole-cell current recording of EAAC1 with the R446Q mutation, exchange mode; type: cell-based; conditions: application of 1 mM L-glutamate or 0.2 mM TBOA; NaSCN pipette; 0 mV
T1 sequence (P51907 1-523 R446Q): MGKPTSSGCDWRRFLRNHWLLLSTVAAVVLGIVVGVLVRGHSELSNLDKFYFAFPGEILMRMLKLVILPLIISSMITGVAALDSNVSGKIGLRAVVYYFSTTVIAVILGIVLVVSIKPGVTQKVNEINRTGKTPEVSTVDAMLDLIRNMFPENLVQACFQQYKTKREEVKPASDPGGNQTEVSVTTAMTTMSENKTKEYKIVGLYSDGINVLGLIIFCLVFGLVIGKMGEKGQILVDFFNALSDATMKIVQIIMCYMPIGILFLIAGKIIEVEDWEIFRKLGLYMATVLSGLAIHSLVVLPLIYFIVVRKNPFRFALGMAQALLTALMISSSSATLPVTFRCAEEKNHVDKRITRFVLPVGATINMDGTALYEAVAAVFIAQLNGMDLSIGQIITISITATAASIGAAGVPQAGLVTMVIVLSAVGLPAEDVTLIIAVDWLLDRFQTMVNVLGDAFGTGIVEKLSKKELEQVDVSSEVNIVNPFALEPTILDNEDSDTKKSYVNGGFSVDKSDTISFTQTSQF

EAAC1 [1] = molecular target: T2, EAAC1 (Rattus norvegicus, UniProt P51907); assay: Whole-cell current recording of EAAC1WT expressed in HEK 293T cells; type: cell-based; conditions: for effect on anion current when applied alone: 100 μM applied alone, intracellular SCN−
T2 sequence (P51907 1-523): T1 sequence (P51907 1-523 R446Q) with Q446R
How it was run: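 HEK 293T cells transfected with EAAC1 plasmid plus RFP DNA (JetPRIME) and used at least 24 h later; whole-cell patch clamp held at 0 mV. Ki came from test-compound dose-response curves of glutamate-induced anion current at 20, 50 and 100 μM L-glutamate (forward mode: 140 mM NaCl outside, 140 mM KSCN pipette). Reverse mode used KSCN outside with NaCl + 10 mM L-Glu in the pipette. Homoexchange used NaCl + 1 mM L-glutamate outside with NaSCN + 10 mM L-glutamate in the pipette.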

[2] = physiological conditions; cited from earlier work
[3] = pKa of the 3-hydroxyl-Δ2-isoxazoline group; type: physicochemical; conditions: pH 7.3, based on its pKa
EAAC1 [4] = molecular target: T2, EAAC1; assay: Pre-incubation / rapid solution exchange experiment; type: cell-based
How it was run: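 Transfected HEK 293T cells, whole-cell at 0 mV; bath 140 mM NaMES, pipette 140 mM KSCN. Test compound (3, 20 or 100 μM) applied 2 s by solution exchange, then rapid washout with simultaneous switch to 1 mM L-glutamate (~10 ms exchange resolution, ~100 mbar). Responses normalised to a 100 μM glutamate control, n = 3; observed rate constants taken as 1/τ.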

[5] = cited from earlier work
[6] = system: glutamate transporters in synaptosomes prepared from rat brains; conditions: (+)-HIP-B eutomer versus (−)-HIP-B; cited from earlier work
EAAC1 [7] = molecular target: T2, EAAC1; assay: Laser-pulse photolysis of MNI-caged glutamate, pre-steady-state kinetics; type: cell-based
How it was run: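 HEK 293T cells co-transfected with EAAC1 and RFP plasmids, used ≥24 h later; whole-cell clamp at 0 mV. 1 mM MNI-caged L-glutamate pre-applied 4 s, then ~5 ns 355 nm pulse releasing ~60–100 μM glutamate; 160 ms at 50 kHz, ±10 μM test compound. Bath 140 mM NaMES; pipette 140 mM KMES (transport) or KSCN (anion). Exponential fits→decay rate constants.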

| SMILES | apparent affinity for inhibition of glutamate transport (glutamate transport) | current induced in EAAC1R446Q (EAAC1R446Q) [pA] | effect on anion current when applied alone (EAAC1 [1]; 0 mV) | neurotoxicity [2] | fraction in neutral form [3] | bimolecular rate constant for binding (EAAC1 [4]; estimated from Ki in the 20 μM range and dissociation on the 50 ms time scale) | time scale of binding at the relevant concentration range (EAAC1 [4]; estimated from bimolecular rate constant) [ms] | time for full reversal of inhibition (EAAC1 [4]; washout) [ms] | time scale of dissociation from binding site (EAAC1 [4]; washout experiment) | pKa of the 3-hydroxyl-Δ2-isoxazoline group [5] | transport current when applied alone (EAAC1 [1]; 100 μM, NaMES extracellular, KMES pipette, 0 mV) | alleviation of TBOA (1 μM) inhibition of leak anion current (EAAC1 [1]; any concentration tested, up to 70 μM, in the presence of 1 μM TBOA) | Ki (EAAC1 [1]; read-out: Ki value (range used for estimate), approximate value in discussion) [µM] | Ki (EAAC1 [1]; read-out: inhibition constant Ki, glutamate-induced anion current, forward transport mode, 20 μM glutamate, n = 3, 0 mV, KSCN pipette) [µM] | Ki (EAAC1 [1]; read-out: inhibition constant Ki, glutamate-induced anion current, forward transport mode, 100 μM glutamate, n = 3, 0 mV, KSCN pipette) [µM] | Ki (EAAC1 [1]; read-out: inhibition constant in the reverse transport mode, 20 μM glutamate, n = 3, reverse transport mode) [µM] | eudismic ratio, inhibition of [3H]D-aspartate uptake [6] | effect on peak of transient anion current (EAAC1 [7]; anion conducting mode) | effect on decay time constants τfast and τslow of transient transport current (EAAC1 [7]; forward transport mode) | time constant for activation of anion current by glutamate (EAAC1 [4]; 1 mM glutamate, no inhibitor, limited by solution exchange) [ms] |
| --- | --- | --- | --- | --- | --- | --- | --- | --- | --- | --- | --- | --- | --- | --- | --- | --- | --- | --- | --- | --- |
| N[C@H](C(=O)O)[C@H](OCc1ccccc1)C(=O)O (racemic) [TBOA, DL-threo-β-benzyloxyaspartic acid] | sub-μM range | < 5 | generated outward current | neurotoxic | – | – | – | – | – | – | – | – | – | – | – | – | – | – | – | – |
| O=C(O)[C@H]1NC[C@@H]2C(O)=NO[C@@H]21 [(+)-HIP-B, (+)-(3aS,6S,6aS)-3-Hydroxy-4,5,6,6a-tetrahydro-3aH-pyrrolo[3,4-d]isoxazole-6-carboxylic acid] | – | – | did not induce or inhibit anion current | – | less than 1% | ~10^6 M^−1s^−1 | 20 to 50 | ≤ 500 | 50 to 60 ms and ~50 ms | 5.1 | did not elicit transport current | unable to alleviate the TBOA effect | ~20 | 8.7 ± 1.5 | 9.2 ± 1.2 | 23.2 ± 2.5 | 10 | inhibited strongly | virtually unaffected | – |
| N[C@@H](CCC(=O)O)C(=O)O [glutamate, L-glutamate, reference compound] | – | < 5 | – | – | – | – | – | – | – | – | – | – | – | – | – | – | – | – | – | 7 ± 2 |

Reference: publication PMC3493172 (Biochemistry, 2012)
